From ChEMBL document CHEMBL1123093, “Synthesis and biological activity of 6-substituted mitosene analogues of the mitomycins” (J Med Chem, 1985)

How the values were obtained:
Escherichia coli [1] = experiment: Phage induction (ILB) in Escherichia coli: ratio was reported at a dose of 3.1 ug/mL
Escherichia coli [2] = experiment: Phage induction (ILB) in Escherichia coli: ratio was reported at a dose of 0.8 ug/mL
Mus musculus [3] = species: Mus musculus; experiment: Antitumor activity in P388 mouse leukemia and maximum % T/C value was determined at optimal dose (OD); assay type: functional
Summary of the method: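 P388 ascites leukemia: 10⁶ ascites cells implanted in female CDF₁ mice. Each dose level was given on day 1 only, to six mice per dose. Ten control mice received saline. Median survival time (MST) was recorded, and % T/C > 125 was taken as active.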

[4] = Partition coefficient between octanol and phosphate buffer (pH 7.4) was observed for the compound; assay type: physicochemical
Summary of the method: (§1)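 Partition coefficient measured as distribution between 1-octanol and pH 7.4 phosphate buffer, following the Hansch method.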

Mus musculus [5] = experiment: Antitumor activity against P388 mouse leukemia as maximum and median survival time as % T/C was reported at a dose of 6.4 mg/Kg per injection.; assay type: functional
Summary of the method: (§2)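 P388 ascites, 10⁶ cells implanted in female CDF₁ mice. Six mice per dose; single treatment on day 1 only. Ten controls received saline. Survival recorded as median survival time; % T/C = treated vs control MST, with % T/C > 125 taken as active.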

Mus musculus [6] = experiment: Antitumor activity against P388 mouse leukemia as maximum and average change in body weight was reported at a dose of 25.6 mg/kg per injection.; assay type: functional
Mus musculus [7] = experiment: Antitumor activity against P388 mouse leukemia as maximum and average change in body weight was reported at a dose of 6.4 mg/kg per injection.; assay type: functional
Mus musculus [8] = experiment: Antitumor activity against P388 mouse leukemia as maximum and median survival time as % T/C was reported at a dose of 3.2 mg/Kg per injection.; assay type: functional
Summary of the method: as §2

Mus musculus [9] = experiment: Antitumor activity against P388 mouse leukemia as maximum and median survival time as % T/C was reported at a dose of 12.8 mg/Kg per injection.; assay type: functional
Summary of the method: as §2

Mus musculus [10] = experiment: Antitumor activity against P388 mouse leukemia as maximum and average change in body weight was reported at a dose of 3.2 mg/kg per injection.; assay type: functional
Mus musculus [11] = experiment: Antitumor activity against P388 mouse leukemia as maximum and average change in body weight was reported at a dose of 12.8 mg/kg per injection.; assay type: functional
Escherichia coli [12] = experiment: Induction of phage in Escherichia coli(ILB) expressed as Ratio of plaques in treated bacterial cultures to those in control at a dose of 0.8 ug/mL; assay type: functional
Summary of the method: (§3)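 Phage induction (ILB) in Escherichia coli: latent phage was activated in bacterial cultures exposed to compound at the stated concentration. Plaques (clear areas) were counted, and the value reported is plaques in treated culture divided by plaques in the untreated control.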

[13] = Partition coefficient between octanol and phosphate buffer (pH 7.4) was observed for the compound at pH 7.4.; assay type: physicochemical
Summary of the method: as §1

Escherichia coli [14] = experiment: Induction of phage in Escherichia coli(ILB) expressed as Ratio of plaques in treated bacterial cultures to those in control at a dose of 3.1 ug/mL; assay type: functional
Summary of the method: as §3

Mus musculus [15] = experiment: Antitumor activity against P388 mouse leukemia as maximum and average change in body weight was reported at a dose of 0.4 mg/Kg per injection.; assay type: functional
Mus musculus [16] = experiment: Antitumor activity against P388 mouse leukemia as maximum and average change in body weight was reported at a dose of 0.8 mg/kg per injection.; assay type: functional
Mus musculus [17] = experiment: Antitumor activity against P388 mouse leukemia as maximum and average change in body weight was reported at a dose of 1.6 mg/kg per injection.; assay type: functional
Mus musculus [18] = experiment: Antitumor activity against P388 mouse leukemia as maximum and median survival time as % T/C was reported at a dose of 0.8 mg/Kg per injection.; assay type: functional
Summary of the method: as §2

Mus musculus [19] = experiment: Antitumor activity against P388 mouse leukemia as maximum and median survival time as % T/C was reported at a dose of 4.8 mg/Kg per injection.; assay type: functional
Summary of the method: as §2

Mus musculus [20] = experiment: Antitumor activity against P388 mouse leukemia as maximum and average change in body weight was reported at a dose of 0.2 mg/kg per injection.; assay type: functional
Mus musculus [21] = experiment: Antitumor activity against P388 mouse leukemia as maximum and median survival time as % T/C was reported at a dose of 0.2 mg/Kg per injection.; assay type: functional
Summary of the method: as §2

Mus musculus [22] = experiment: Antitumor activity against P388 mouse leukemia as maximum and average change in body weight was reported at a dose of 4.8 mg/kg per injection.; assay type: functional
Mus musculus [23] = experiment: Antitumor activity against P388 mouse leukemia as maximum and median survival time as % T/C was reported at a dose of 1.6 mg/Kg per injection.; assay type: functional
Summary of the method: as §2

Mus musculus [24] = experiment: Antitumor activity against P388 mouse leukemia as maximum and median survival time as % T/C was reported at a dose of 0.4 mg/Kg per injection.; assay type: functional
Summary of the method: as §2

Row | SMILES | ILB (Escherichia coli [1]) | ILB (Escherichia coli [2]) | T/C (Mus musculus [3]) [%] | logD [4] | T/C (Mus musculus [8]) [%] | Average weight change (Mus musculus [10]) [g] | also measured
1 | COC1=CC(=O)c2c(c(COC(N)=O)c3n2CCC3OC(C)=O)C1=O (centres undefined) | 18.6 | 11.9 | 111 | 0.72 |  |  | 
2 | CNC(=O)OCc1c2c(n3c1C(OC(C)=O)CC3)C(=O)C=C(OC)C2=O (centres undefined) | 10.1 | 6 | 106 | 1.19 |  |  | 
3 | CNC(=O)OCc1c2c(n3c1C(OC(C)=O)CC3)C(=O)C(Cl)=C(OC)C2=O (centres undefined) | 27 | 12.1 |  | 2.08 |  |  | 
4 | CNC(=O)OCc1c2c(n3c1C(OC(C)=O)CC3)C(=O)C(C)=C(OC)C2=O (centres undefined) | 34.1 | 16.6 | 180 | 2.39 | 120 | 1 | T/C (Mus musculus [5]): 135%; Average weight change (Mus musculus [6]): -0.2 g; Average weight change (Mus musculus [7]): 1.2 g; T/C (Mus musculus [9]): 145%; Average weight change (Mus musculus [11]): 0 g
5 | CNC(=O)OCc1c2c(n3c1C(OC(C)=O)CC3)C(=O)C(Br)=C(N)C2=O (centres undefined) |  |  |  |  |  |  | ILB (Escherichia coli [12]): 1.2; logD [13]: 1.15; ILB (Escherichia coli [14]): 1.1
6 | CO[C@@]12[C@H](COC(N)=O)C3=C(C(=O)C(C)=C(N)C3=O)N1C[C@@H]1N[C@@H]12 [MITOMYCIN] |  |  |  |  | 195 | -0.7 | Average weight change (Mus musculus [15]): 0.3 g; Average weight change (Mus musculus [16]): 0.5 g; Average weight change (Mus musculus [17]): -0.2 g; T/C (Mus musculus [18]): 135%; T/C (Mus musculus [19]): 205%; Average weight change (Mus musculus [20]): 0.8 g; T/C (Mus musculus [21]): 120%; Average weight change (Mus musculus [22]): -2.2 g; T/C (Mus musculus [23]): 150%; T/C (Mus musculus [24]): 130%
7 | CNC(=O)OCc1c2c(n3c1C(OC(C)=O)CC3)C(=O)C=C(N1CCCC1)C2=O (centres undefined) | 1 | 1 |  | 1.4 |  |  | 
8 | CNC(=O)OCc1c2c(n3c1C(OC(C)=O)CC3)C(=O)C(Br)=C(OC)C2=O (centres undefined) | 12.4 | 7.1 | 100 |  |  |  | 
9 | COC1=C(C)C(=O)c2c(c(COC(N)=O)c3n2CCC3OC(C)=O)C1=O (centres undefined) | 24.5 | 13.2 | 165 | 1.54 | 133 | 0.3 | Average weight change (Mus musculus [7]): 0.1 g; Average weight change (Mus musculus [16]): 1 g; Average weight change (Mus musculus [17]): 0.6 g; T/C (Mus musculus [18]): 114%; T/C (Mus musculus [23]): 124%
